GRIN3A LBD mod = modulates the human NR3A ligand-binding domain | NR3A LBD differential scanning fluorimetry, Tm shift; 0% = protein alone, 100% = glycine-bound protein | Tm shift relative to glycine control, % at 25 µM | 340,000 compounds, 2.5% hits;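 active means melting temperature shift of at least 10% of the positive control shift, at one fixed dose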
SENP1 inh = blocks the human SENP1 SUMO protease catalytic domain. recombinant SENP1 catalytic domain, CyPet-SUMO1-YPet FRET cleavage. inhibition, % at 10 µM. 360,000 compounds, 0.21% hits. AID 624204;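 active means inhibition at least 30% at 10 µM, raw YFP signal under a set limit, fluorescence ratio 0.5 to 1.5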;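 further: 0% = enzyme with DMSO and 100% = no enzyme wells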
Target sequence (Q9P0U3 419-644 limits assumed): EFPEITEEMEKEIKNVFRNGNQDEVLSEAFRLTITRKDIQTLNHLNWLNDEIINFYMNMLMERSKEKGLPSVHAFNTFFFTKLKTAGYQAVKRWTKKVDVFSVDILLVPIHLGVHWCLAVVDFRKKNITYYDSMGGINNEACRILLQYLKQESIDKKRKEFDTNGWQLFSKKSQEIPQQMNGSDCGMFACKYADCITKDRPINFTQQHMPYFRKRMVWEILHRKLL
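System: Recombinant human SENP1 catalytic domain, His6-tagged | Incubation: Enzyme reaction for 50 min at room temperature, dark | Medium: Tris pH 8 with BME, BSA, NP40 and catalase | Also added: 25 nM SUMO1 FRET substrate | Compound: 10 µM single point, 0.5% DMSO | Measured by: FRET fluorescence in CFP and YFP emission channels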
EBI2 antag = blocks human EBI2 receptor beta-arrestin signaling. P32249. EBI2 beta-arrestin recruitment, luminescence, 7a,25-OHC stimulated. inhibition, % at 5 µM. 360,000 compounds, 0.81% hits. AID 651636; in the data active means inhibition above about 38%;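 further: enzyme fragment complementation signal reports receptor beta-arrestin coupling in cells; 0% = agonist plus DMSO wells and 100% = wells without agonist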
Target sequence (P32249 whole entry, looked up, the tested form may be a part): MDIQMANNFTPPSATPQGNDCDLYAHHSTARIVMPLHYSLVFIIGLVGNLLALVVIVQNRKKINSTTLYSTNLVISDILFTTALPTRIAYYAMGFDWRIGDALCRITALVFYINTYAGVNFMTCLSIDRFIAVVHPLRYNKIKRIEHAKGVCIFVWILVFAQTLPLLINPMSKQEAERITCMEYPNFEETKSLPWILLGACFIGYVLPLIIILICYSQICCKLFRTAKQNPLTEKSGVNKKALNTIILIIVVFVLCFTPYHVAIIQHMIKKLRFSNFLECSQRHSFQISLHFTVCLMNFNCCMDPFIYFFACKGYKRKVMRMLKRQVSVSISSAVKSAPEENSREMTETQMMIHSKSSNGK
MPTP inh = inhibitors of mitochondrial permeability transition pore | inhibition, % at 10 µM | 360,000 compounds, 1.4% hits | isolated mouse mitochondria, Ca2+ swelling absorbance, 30 min;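 active means inhibition of 50% or more, scaled per plate between neutral and stimulator controls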;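 further: 0% = DMSO wells given calcium and 100% = 1 mM EGTA wells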
SENP1 inh conf = SENP1 (human) inhibition, single concentration confirmation | recombinant SENP1, CyPet-SUMO1-YPet FRET cleavage | inhibition, % at 10 µM | shares compounds with SENP1 inh | 520 compounds, 34% hits | AID 651678; in the data active means inhibition mostly above about 35%, no sharp cut-off; inactive means mostly below about 32%;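 further: 0% = enzyme with DMSO and 100% = no enzyme control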
SENP1 kin conf = SENP1 (human) inhibition, kinetic confirmation; shares compounds with SENP1 inh; recombinant SENP1, CyPet-SUMO1-YPet FRET kinetic cleavage; inhibition, % at 10 µM; 520 compounds, 26% hits; AID 651690; in the data active means inhibition mostly above about 32%, no sharp cut-off; inactive means mostly below about 29%;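 further: 0% = DMSO with enzyme and 100% = no enzyme substrate only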
Active calls of the source: *; . = no result given. Rows were chosen to be rich in hits. Some 4.4% of all compounds tested hit in one or more screens of this group.

SMILES | GRIN3A LBD mod | SENP1 inh | EBI2 antag | MPTP inh | SENP1 inh conf | SENP1 kin conf
COc1ccc(CCNc2cc(C)[nH]c(=O)c2)cc1OC | -1.8 | -1.2 | -11.1 | -0.3 | . | .
CN1/C(=C/C=C(C#N)C#N)C=Cc2ccccc21 | 2.1 | 97.0* | 5.5 | 16.4 | 8.7 | 8.7
CCOC(=O)c1c(C)[nH]c(C(=O)OCC(=O)Nc2ccc(Cl)cn2)c1C | 1.1 | -6.6 | 7.2 | 1.3 | . | .
CN1CCN(C2=Nc3c(Cl)cc(Cl)c4cccc2c34)CC1 | -0.7 | 82.2* | -5.6 | -0.2 | 101.0* | 56.7*
CCOC(=O)c1c(C#N)c(SCC(=O)Nc2ccc(OC)cc2)nc2c1CN(CC)CC2 | -5.3 | 40.2* | -2.1 | -0.3 | 20.2 | 11.1
O=C(NCc1ccccc1)c1cccc(NS(=O)(=O)c2cccc3cccnc23)c1 | -2.2 | -3.7 | 2.3 | 0.4 | . | .
CCCC(CCC)c1nnc(NC(=O)c2ccco2)s1 | -0.5 | -1.8 | 0.1 | -0.7 | . | .
COCCCNC(=O)CCn1c(=O)c2ccccc2n(CC(=O)NCCc2ccc(OC)c(OC)c2)c1=O | -0.4 | 1.4 | 5.9 | 0.0 | . | .
Oc1ccccc1NCC(O)Cn1ccc2ccccc21 (centres undefined) | -4.9 | 37.5* | -6.3 | 2.6 | 5.5 | 0.9
Cc1csc(=O)n1CCC(=O)OCC(=O)Nc1cccc(C#N)c1 | 2.0 | 1.0 | -12.4 | -1.3 | . | .
CC(C)OC(=O)CSc1nnc(-c2ccccc2)n1N | 0.5 | 1.8 | -2.7 | 1.7 | . | .
O=C1C=C(O)c2cccc3cccc1c23 | 0.8 | 45.2* | 21.4 | -0.6 | 66.5* | 41.9*
O=C(O)c1cnn(-c2nc(-c3cccc(F)c3)cs2)c1C(F)(F)F | 0.3 | 1.8 | 0.2 | 0.7 | . | .
O=C(Nc1nccs1)c1cc2cc(Cl)ccc2oc1=O | -2.0 | 44.6* | 8.0 | 1.0 | 96.5* | 82.6*
COc1ccc(Nc2cc(C)nc3ncnn23)cc1Cl | 1.4 | 29.2* | -0.6 | -0.2 | 34.6* | 20.0
COc1ccc(-c2ccc3c(c2)S(=O)(=O)c2cccc(C(=O)NCc4ccccc4Cl)c2C3=O)cc1OC | -5.1 | 57.6* | -24.2 | 0.1 | 14.6 | 17.2
COc1ccc(CN(C)C(=O)c2cc(S(=O)(=O)N3CCOCC3)ccc2N2CCCC2)cc1 | 0.9 | 0.4 | 9.1 | -0.3 | . | .
COc1cc(C2C3=C(CCCC3=O)Nc3[nH]n(-c4ccccc4)c(=O)c32)cc(OC)c1OC (centres undefined) | 1.0 | 0.1 | -0.3 | -2.4 | . | .
Cc1cccc(C)c1NC(=O)C(C)n1c(-c2ccc(=O)[nH]c2)nc2ccccc21 (centres undefined) | . | 39.7* | -15.7 | 0.7 | 37.1 | 25.4
C1CCN(CC2CCCCN2)CC1 (centres undefined) | 4.3 | 45.5* | 5.7 | -1.5 | -2.1 | 0.6
O=[N+]([O-])c1ccc(C=NNc2ccc(S(=O)(=O)O)cc2)cc1 | -18.7 | 73.3* | -2.1 | -2.2 | 28.6 | 16.4
Brc1ccc(-c2nc3ncccn3c2Nc2ccc3c(c2)OCCO3)o1 | 3.0 | 34.6* | -2.2 | 0.6 | 9.5 | 3.4
CN1C2CCC1CC(OC(=O)C(CO)c1ccccc1)C2 (centres undefined) | -0.9 | 0.6 | -3.5 | . | . | .
CC(O)CNc1ccc(-c2nn(C)c(=O)c3ccccc23)cc1[N+](=O)[O-] (centres undefined) | 1.8 | 0.3 | 0.6 | 2.6 | . | .
COc1cc(C=C2Cc3ccccc3C2=O)cc(OC)c1OC | . | -0.5 | 2.3 | -1.9 | . | .
SMILES | GRIN3A LBD mod | SENP1 inh | EBI2 antag | MPTP inh | SENP1 inh conf | SENP1 kin conf
COc1ccc(-c2nc3ncccn3c2Nc2ccc3c(c2)OCCO3)cc1 | 3.6 | 32.2* | -1.5 | -0.3 | -10.7 | 6.8
COc1cccc(C2CC(C(F)(F)F)n3nc(C(=O)Nc4c(C)n(C)n(-c5ccccc5)c4=O)cc3N2)c1 (centres undefined) | -2.4 | 27.0* | -4.2 | 1.1 | 12.6 | 7.3
CCOc1cc(/C=C2\C(=N)N3N=C(S(C)(=O)=O)SC3=NC2=O)ccc1OCCOc1cccc(OC)c1 | 9.0 | -16.6 | -0.8 | 9.7 | . | .
CCOC(=O)C(C)Sc1nnc(Cc2cc(=O)[nH]c(=O)[nH]2)n1-c1ccc(Cl)cc1 (centres undefined) | 1.0 | 64.2* | -1.0 | 0.0 | 12.8 | 8.5
Cc1ccc(-n2cc(-c3ccc([N+](=O)[O-])cc3)[nH]c2=S)c(C)c1 | 0.4 | 62.9* | 0.1 | 0.2 | 41.9* | 33.2*
O=C(Nc1ccc([N+](=O)[O-])cc1)c1ccccc1 | -9.9 | 2.1 | -2.2 | 2.9 | . | .
Cc1ccc(C2C(C(=O)c3cc4ccccc4o3)=C(O)C(=O)N2CCN(C)C)o1 (centres undefined) | 1.1 | -12.2 | 24.2 | 1.7 | . | .
CCOC(=O)/C(C#N)=C/c1cc2ccccc2nc1N1CCOCC1 | -2.7 | 67.1* | -6.8 | -0.6 | 35.2 | 20.2
CCOc1ccc(CCNC(=O)Cn2c(=O)oc3ccccc32)cc1OCC | 1.3 | -1.9 | -8.7 | 0.8 | . | .
C=CCNC(=S)N1CCN(Cc2ccccc2)CC1 | -0.8 | 2.4 | 3.0 | -0.6 | . | .
COc1cc(/C=C2\CCCc3c2nc2ccccc2c3C(=O)O)cc(Br)c1O | 2.2 | 56.0* | 2.0 | -0.9 | 97.0* | 66.9*
CCC(=NN=C(CC)c1ccccc1O)c1ccccc1O | -0.2 | 46.6* | 11.3 | 1.2 | 130.1* | 73.4*
CC(=O)Oc1ccc(C(=O)Nc2cc(C)on2)cc1 | -2.0 | 0.7 | 2.4 | -0.4 | . | .
Fc1ccc(C2=CC(c3cccs3)n3nnnc3N2)cc1 (centres undefined) | -1.0 | 33.4* | -3.2 | 0.6 | 9.5 | 10.8
CN(C)CC(C)(C)CN=Cc1c(O)[nH]c2ccccc12 | -0.9 | -3.3 | 4.4 | 1.8 | . | .
COc1cccc(C2C3=C(N=c4s/c(=C\c5cccc(O)c5)c(=O)n42)c2ccccc2CC3)c1OC (centres undefined) | 31.1* | 49.5* | 21.8 | 6.2 | 26.1 | 16.8
COc1ccc(C(=O)Oc2ccc(C(=S)N3CCOCC3)cc2)cc1 | 0.5 | 1.9 | 1.3 | -3.1 | . | .
Cc1ccc(Nc2cc(C)nc(-c3ccccc3O)n2)cc1 | 7.2 | -6.5 | 17.7 | 28.6 | . | .
O=C(Nc1ncc(Br)s1)C(Cc1ccccc1)n1cccc1 (centres undefined) | -14.7 | 0.2 | -0.2 | 1.2 | . | .
O=C(CCN1C(=O)S/C(=C\c2ccccc2)C1=O)Nc1ccc(S(=O)(=O)Nc2nccs2)cc1 | 7.7 | -2.8 | 0.5 | 3.2 | . | .
CON(C)S(=O)(=O)c1cccc(C(=O)Nc2cccc(S(=O)(=O)NC3=NCCCCC3)c2)c1 | 1.5 | 0.4 | -2.7 | -1.5 | . | .
O=C(CCc1nnc(-c2ccccc2)o1)NCC1CCN(C2CCCC2)CC1 | -0.5 | 50.2* | -11.0 | -1.6 | -3.6 | 3.4
COc1cc2cc(C)c(SCC(=O)N3CCOCC3)nc2cc1OC | 0.9 | 32.5* | 3.0 | -1.1 | 20.6 | 16.2
COc1ccc(-c2nnc(C)c3nocc23)cc1 | 0.5 | 37.0* | 0.2 | 0.8 | 22.7 | 20.9

Screens from PubChem.
